Measurements from the M2OR odorant receptor database.
Substitutions are numbered along the chain they refer to.

Columns and labels:
Conditions in all cases: stereoisomer not certain
OR2A1 (Homo sapiens) = target: T1, OR2A1 (Homo sapiens) (UniProt Q8NGT9)
T1 sequence (whole entry): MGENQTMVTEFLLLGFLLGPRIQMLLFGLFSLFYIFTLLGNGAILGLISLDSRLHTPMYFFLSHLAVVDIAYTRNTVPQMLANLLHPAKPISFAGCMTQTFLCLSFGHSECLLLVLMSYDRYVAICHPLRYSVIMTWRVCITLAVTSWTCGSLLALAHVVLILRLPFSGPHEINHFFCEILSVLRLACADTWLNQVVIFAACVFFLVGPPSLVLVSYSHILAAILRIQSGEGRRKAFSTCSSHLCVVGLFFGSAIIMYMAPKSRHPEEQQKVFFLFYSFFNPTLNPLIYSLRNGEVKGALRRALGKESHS
In short: (§1)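 Whether a receptor–molecule pair is responsive (active) rests on the original authors' judgment that its measured signal was statistically different from baseline. Pairs without that judgment are non-responsive (inactive). Sources used varied assay methods, commonly transient luciferase assays in mammalian cell lines.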

OR1N2 = test system: T2, OR1N2
T2 sequence (whole entry): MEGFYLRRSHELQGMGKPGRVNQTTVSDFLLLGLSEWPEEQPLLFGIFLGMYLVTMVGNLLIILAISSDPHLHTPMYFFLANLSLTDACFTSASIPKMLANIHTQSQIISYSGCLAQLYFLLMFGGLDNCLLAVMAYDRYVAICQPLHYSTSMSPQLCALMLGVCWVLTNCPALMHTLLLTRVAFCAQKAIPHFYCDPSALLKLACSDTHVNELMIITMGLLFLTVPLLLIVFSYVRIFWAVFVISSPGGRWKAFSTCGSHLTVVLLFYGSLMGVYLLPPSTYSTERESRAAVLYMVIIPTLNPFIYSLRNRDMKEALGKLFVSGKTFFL
In short: as §1

OR1Q1 (Homo sapiens) = target: T3, OR1Q1 (Homo sapiens) (UniProt Q15612)
T3 sequence (whole entry): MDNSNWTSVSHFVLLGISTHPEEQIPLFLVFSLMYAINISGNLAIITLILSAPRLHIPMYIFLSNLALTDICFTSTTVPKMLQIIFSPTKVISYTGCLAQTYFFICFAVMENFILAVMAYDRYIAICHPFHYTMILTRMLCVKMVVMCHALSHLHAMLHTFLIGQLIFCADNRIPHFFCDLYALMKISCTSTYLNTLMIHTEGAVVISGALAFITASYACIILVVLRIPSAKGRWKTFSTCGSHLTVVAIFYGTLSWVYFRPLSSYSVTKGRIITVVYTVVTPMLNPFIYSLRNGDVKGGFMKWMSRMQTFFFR
In short: as §1

OR1S1 (Homo sapiens) = target: T4, OR1S1 (Homo sapiens) (UniProt Q8NH92)
T4 sequence (whole entry): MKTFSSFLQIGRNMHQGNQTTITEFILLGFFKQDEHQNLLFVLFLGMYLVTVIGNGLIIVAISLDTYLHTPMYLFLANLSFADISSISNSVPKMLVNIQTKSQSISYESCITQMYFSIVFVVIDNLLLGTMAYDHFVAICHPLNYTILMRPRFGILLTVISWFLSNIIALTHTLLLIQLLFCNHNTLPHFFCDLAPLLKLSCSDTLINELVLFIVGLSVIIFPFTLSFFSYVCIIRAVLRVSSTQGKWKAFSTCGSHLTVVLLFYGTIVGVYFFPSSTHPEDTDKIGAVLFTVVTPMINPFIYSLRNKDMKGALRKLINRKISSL
In short: as §1

OR1S2 (Homo sapiens) = target: T5, OR1S2 (Homo sapiens) (UniProt Q8NGQ3)
T5 sequence (whole entry): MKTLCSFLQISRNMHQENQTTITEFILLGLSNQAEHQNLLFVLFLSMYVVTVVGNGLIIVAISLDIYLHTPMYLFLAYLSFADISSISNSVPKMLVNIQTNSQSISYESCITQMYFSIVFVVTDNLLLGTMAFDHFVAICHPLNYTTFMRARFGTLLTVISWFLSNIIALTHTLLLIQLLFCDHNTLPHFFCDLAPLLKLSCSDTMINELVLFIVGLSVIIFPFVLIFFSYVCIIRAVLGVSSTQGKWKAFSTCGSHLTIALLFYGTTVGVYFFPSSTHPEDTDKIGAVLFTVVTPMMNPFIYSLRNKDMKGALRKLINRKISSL
In short: as §1

OR1Q1 = test system: T6, OR1Q1
T6 sequence (whole entry): T3 sequence (whole entry) with Q24R, I163M
In short: as §1

OR1S2 E17G = test system: T7, OR1S2 E17G
T7 sequence (whole entry): T5 sequence (whole entry) with E17G
In short: as §1

OR1S2 V225T G240R = test system: T8, OR1S2 V225T G240R
T8 sequence (whole entry): T5 sequence (whole entry) with V225T, G240R
In short: as §1

OR2A1 S168C = test system: T9, OR2A1 S168C
T9 sequence (whole entry): T1 sequence (whole entry) with S168C
In short: as §1

OR1P1 (Homo sapiens) = OR1P1 (Homo sapiens) (UniProt Q8NH06)
Chain of OR1P1 (Homo sapiens) (Q8NH06 whole entry K185A): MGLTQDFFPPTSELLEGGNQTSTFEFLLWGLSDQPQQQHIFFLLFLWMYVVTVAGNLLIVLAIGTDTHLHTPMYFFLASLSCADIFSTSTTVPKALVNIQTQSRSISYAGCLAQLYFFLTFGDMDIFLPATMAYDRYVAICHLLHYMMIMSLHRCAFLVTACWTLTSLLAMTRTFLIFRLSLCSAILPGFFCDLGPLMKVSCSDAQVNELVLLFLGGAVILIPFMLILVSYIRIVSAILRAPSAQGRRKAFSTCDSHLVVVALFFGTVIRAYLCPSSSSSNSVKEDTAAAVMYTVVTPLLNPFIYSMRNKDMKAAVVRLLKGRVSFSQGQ
In short: as §1

Measured: odorant receptor agonist call;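 note: active if original authors judged signal statistically different from baseline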

O=c1ccc2ccccc2o1
inactive: OR2A1 (Homo sapiens)

CCCCCCCCCCCCCCCC(=O)OCC
inactive: OR2A1 (Homo sapiens)

CCCCCCCCCCCCCC(=O)OC
inactive: OR2A1 (Homo sapiens)

CC(CO)CS (stereo not drawn)
inactive: OR1N2 | OR1Q1 (Homo sapiens) | OR1S1 (Homo sapiens) | OR1S2 (Homo sapiens) | OR2A1 (Homo sapiens)

CCCCCCC=CCCC=O
not listed: OR1P1 (Homo sapiens)
inactive: all other assays above

CCCCCCCCCCCCCCCC(=O)[O-].[H+]
inactive: OR2A1 (Homo sapiens)

CC1=C(O)C(=O)C(C)O1 (stereo not drawn)
not listed: OR1P1 (Homo sapiens)
inactive: all other assays above

CCCC(=O)CC
inactive: OR2A1 (Homo sapiens)

CCCCC(S)C(C)CO (stereo not drawn)
inactive: OR1N2 | OR1Q1 (Homo sapiens) | OR1S1 (Homo sapiens) | OR1S2 (Homo sapiens) | OR2A1 (Homo sapiens)

CC1CCCCCCCCCCCCC(=O)C1 (stereo not drawn)
inactive: OR1N2 | OR1P1 (Homo sapiens) | OR1Q1 (Homo sapiens) | OR1S1 (Homo sapiens) | OR1S2 (Homo sapiens) | OR2A1 (Homo sapiens)

CCCCCCCCCC(=O)OC
inactive: OR2A1 (Homo sapiens)

CCCCCCCCCCCC(=O)OC
inactive: OR2A1 (Homo sapiens)

CCCC(S)CCOC(C)=O (stereo not drawn)
not listed: OR1P1 (Homo sapiens)
inactive: all other assays above

CC(=O)c1c(C)c([N+](=O)[O-])c(C(C)(C)C)c([N+](=O)[O-])c1C
inactive: OR1N2 | OR1P1 (Homo sapiens) | OR1Q1 (Homo sapiens) | OR1S1 (Homo sapiens) | OR1S2 (Homo sapiens) | OR2A1 (Homo sapiens)

CCCCCCCCCCCCCCCCCC(=O)[O-].[H+]
inactive: OR2A1 (Homo sapiens)

CCCCCCCCCCCCO
inactive: OR2A1 (Homo sapiens)

CCC1OC(=O)C(O)=C1C (stereo not drawn)
not listed: OR1P1 (Homo sapiens)
inactive: all other assays above

CCCCCCCCCC(=O)OCC
inactive: OR2A1 (Homo sapiens)
